Converted amounts (≈) assume the structure as drawn. The source made the active and inactive calls. No cut-off for these calls is given here.
What was measured:
[1] = Antibacterial activity against Bartonella henselae ATCC 49882 at 20 ug per disc after 7 days by Kirby-Bauer disc diffusion assay; assay type: functional, Bartonella henselae str. Houston-1; details: ATCC 49882, 168 h, read-out: DIZ
How it was run: (§1)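 Each paper disk was loaded with 20 µl of a 1 mg/ml solution, dried for 20 min and stored desiccated at 4 °C. Growth from 4-day plates was suspended in heart infusion broth to McFarland 2.0 and swabbed onto chocolate agar (heart infusion agar base with 5% bovine hemoglobin). Plates were incubated 1 week at 37 °C in 5% CO2. Zone diameter was read to the nearest mm, in triplicate and averaged.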

Bartonella quintana = assay: Antibacterial activity against Bartonella quintana ATCC VR358 at 20 ug per disc after 7 days by Kirby-Bauer disc diffusion assay; assay type: functional; details: ATCC VR358, 168 h, read-out: DIZ; how it was run: as §1
Bacillus anthracis = assay: Antibacterial activity against Bacillus anthracis sterne at 50 ug per disc by Kirby-Bauer disc diffusion assay; assay type: functional; details: read-out: DIZ
How it was run: (§2)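 Kirby-Bauer disk diffusion with 50 µg compound per 6 mm paper disk. Organisms were grown and plated by an earlier method. The zone-of-inhibition diameter was recorded to the nearest mm and averaged over three independent experiments. No zone was reported as 6 mm, the disk diameter.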

Staphylococcus aureus [2] = assay: Antibacterial activity against methicillin-resistant Staphylococcus aureus ATCC 43300; assay type: functional
How it was run: (§3)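 MIC against S. aureus strains was run by an earlier published procedure, tested in triplicate. Values were averaged and expressed as µg/ml of compound.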

[3] = Antibacterial activity against Bartonella henselae ATCC 49882 after 7 days by agar dilution method; assay type: functional, Bartonella henselae str. Houston-1; details: ATCC 49882, 168 h
How it was run: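 Agar dilution on chocolate agar containing compound at 10.0, 1.0 and 0.1 µg/ml, with 2-fold steps at and below 1.0 µg/ml for compounds active there. Controls were DMSO-only and drug-free plates. 25 µl of a McFarland 2.0 suspension in heart infusion broth was spotted and incubated 7 days at 37 °C in 5% CO2. Growth was scored +/− on duplicate plates; triplicate results were averaged.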

Bartonella elizabethae = assay: Antibacterial activity against Bartonella elizabethae F9251 at 20 ug per disc after 7 days by Kirby-Bauer disc diffusion assay; assay type: functional; details: F9251, 168 h, read-out: DIZ; how it was run: as §1
Escherichia coli [4] = assay: Antibacterial activity against Escherichia coli DH5alpha at 50 ug per disc by Kirby-Bauer disc diffusion assay; assay type: functional; details: DH5[alpha], read-out: DIZ
How it was run: (§4)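 Disks carried 50 µg of compound. Zone diameter was measured to the nearest mm and averaged over three independent experiments. A value of 6 mm, the disk diameter, was recorded where no inhibition was seen.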

Bartonella vinsonii = assay: Antibacterial activity against Bartonella vinsonii ATCC VR152 at 20 ug per disc after 7 days by Kirby-Bauer disc diffusion assay; assay type: functional; details: ATCC VR152, 168 h, read-out: DIZ; how it was run: as §1
Staphylococcus aureus [5] = assay: Antibacterial activity against methicillin-resistant Staphylococcus aureus isolate CBD 635; assay type: functional; how it was run: as §3
Staphylococcus aureus [6] = assay: Antibacterial activity against methicillin-resistant Staphylococcus aureus isolate CBD 635 at 50 ug per disc by Kirby-Bauer disc diffusion assay; assay type: functional; details: read-out: DIZ; how it was run: as §2
Enterococcus faecalis = assay: Antibacterial activity against Enterococcus faecalis DS16 at 50 ug per disc by Kirby-Bauer disc diffusion assay; assay type: functional; details: read-out: DIZ; how it was run: as §4
Staphylococcus aureus [7] = assay: Antibacterial activity against methicillin-susceptible Staphylococcus aureus SH1000; assay type: functional
How it was run: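 MIC in µg/ml, tested in triplicate and averaged, with ciprofloxacin as positive control.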

Escherichia coli [8] = assay: Inhibition of Escherichia coli DNA gyrase-mediated formation of supercoiled form of pUC19 at 1 to 100 ug/mL by gel electrophoresis
How it was run: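 Relaxed circular pUC19 was incubated with purified E. coli DNA gyrase and compound for 1 h at 37 °C. Relaxed and supercoiled DNA were resolved and quantified by gel electrophoresis.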

Bartonella henselae = assay: Antibacterial activity against Bartonella henselae infected in african green monkey Vero cells by immunofluorescence staining; assay type: functional
Staphylococcus aureus [9] = assay: Antibacterial activity against methicillin-susceptible Staphylococcus aureus SH1000 at 2.5 fold MIC by serial dilution method; assay type: functional
How it was run: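 Tryptic soy agar contained compound at 1x, 1.5x, 2.0x or 2.5x the measured MSSA MIC. Cells from 1 ml of an overnight MSSA broth culture were pelleted, resuspended in 100 µl TSB and spread with glass beads. Inoculum cfu was counted by serial dilution onto drug-free agar. Total colonies from at least 3 replicates are reported; frequency is colonies divided by total inoculum.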

[10] = Antibacterial activity against Bartonella henselae Houston-1 infected in human HMEC1 cells assessed as intracellular bacterial load at 1 ug/mL incubated for 96 hrs followed by compound washout measured after 7 days relative to control; assay type: functional, Bartonella henselae str. Houston-1
How it was run: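 HMEC-1 cells grown in MCDB131 with 10% FBS, EGF and hydrocortisone were infected with B. henselae Houston-1 at MOI 100 for 4 h. Extracellular bacteria were killed with gentamicin (200 µg/ml, 1 h), then compound was added at 0.1 or 1.0 µg/ml for 96 h. After washing, cells were lysed with 0.1% saponin and lysates plated on chocolate agar for 7 days. CFU are given as a percentage of the media-only control.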

SMILES	zone of inhibition at 20 µg/disc [1]	zone of inhibition at 20 µg/disc (Bartonella quintana)	zone of inhibition at 50 µg/disc (Bacillus anthracis)	MIC (Staphylococcus aureus [2])	MIC [3]	zone of inhibition at 20 µg/disc (Bartonella elizabethae)	zone of inhibition at 50 µg/disc (Escherichia coli [4])	zone of inhibition at 20 µg/disc (Bartonella vinsonii)	MIC (Staphylococcus aureus [5])	zone of inhibition at 50 µg/disc (Staphylococcus aureus [6])	zone of inhibition at 50 µg/disc (Enterococcus faecalis)	MIC (Staphylococcus aureus [7])	gyrase inhibition (active/inactive) (Escherichia coli [8])	MIC (Bartonella henselae)	CFU/ml (Staphylococcus aureus [9])	Activity [10]
CCCCCCCCC(=O)N1CCN(c2cc3c(cc2F)c(=O)c(C(=O)O)cn3C2CC2)CC1	6 mm	11 mm	55 mm	10 µg/mL (≈ 21.2 µM)	10 µg/mL (≈ 21.2 µM)	12 mm	30 mm	14 mm	> 100 µg/mL	22 mm	23 mm	10 µg/mL (≈ 21.2 µM)				
CC(CC(=O)N1CCN(c2cc3c(cc2F)c(=O)c(C(=O)O)cn3C2CC2)CC1)CC(C)(C)C (stereo not drawn)	15 mm	7 mm	80 mm	> 100 µg/mL	1 µg/mL (≈ 2.12 µM)	8 mm	6 mm	10 mm	> 100 µg/mL	35 mm	25 mm	25 µg/mL (≈ 53 µM)	Active			
CCC(CC)C(=O)N1CCN(c2cc3c(cc2F)c(=O)c(C(=O)O)cn3C2CC2)CC1	33 mm	17 mm	81 mm	1 µg/mL (≈ 2.33 µM)	5 µg/mL (≈ 11.6 µM)	26 mm	39 mm	25 mm	> 100 µg/mL	30 mm	22 mm	> 100 µg/mL				
C[C@@H]1CN(c2c(F)c(N)c3c(=O)c(C(=O)O)cn(C4CC4)c3c2F)C[C@H](C)N1 [SPARFLOXACIN]														6.4 µg/mL (≈ 16.3 µM)		
CC(C)(C)C(=O)N1CCN(c2cc3c(cc2F)c(=O)c(C(=O)O)cn3C2CC2)CC1	40 mm	33 mm	80 mm	> 100 µg/mL		36 mm	51 mm	36 mm	> 100 µg/mL	22 mm	44 mm	7.5 µg/mL (≈ 18.1 µM)	Active			
O=C(O)c1cn(C2CC2)c2cc(N3CCNCC3)c(F)cc2c1=O [CIPROFLOXACIN]	56 mm	6 mm	42 mm	15 µg/mL (≈ 45.3 µM)	0.5 µg/mL (≈ 1.51 µM)	58 mm	43 mm	58 mm		6 mm	31 mm	10 µg/mL (≈ 30.2 µM)		15.2 µg/mL (≈ 45.9 µM)	551	<=10%
CCCCC(CC)C(=O)N1CCN(c2cc3c(cc2F)c(=O)c(C(=O)O)cn3C2CC2)CC1 (stereo not drawn)	12 mm	6 mm	65 mm	> 100 µg/mL		12 mm	6 mm	15 mm	> 100 µg/mL	26 mm	28 mm	10 µg/mL (≈ 21.9 µM)				
O=C(O)c1cn(C2CC2)c2cc(N3CCN(C(=O)c4ccccc4)CC3)c(F)cc2c1=O	21 mm	7 mm	49 mm	> 100 µg/mL	0.2 µg/mL (≈ 0.459 µM)	13 mm	6 mm	12 mm	> 100 µg/mL	6 mm	6 mm	25 µg/mL (≈ 57.4 µM)				
CCC(=O)N1CCN(c2cc3c(cc2F)c(=O)c(C(=O)O)cn3C2CC2)CC1	56 mm	58 mm	86 mm	> 100 µg/mL	0.5 µg/mL (≈ 1.29 µM)	57 mm	57 mm	60 mm	> 100 µg/mL	20 mm	46 mm	40 µg/mL (≈ 103 µM)	Active		0	<=10%
CCCCCC(=O)N1CCN(c2cc3c(cc2F)c(=O)c(C(=O)O)cn3C2CC2)CC1	31 mm	30 mm	77 mm	25 µg/mL (≈ 58.2 µM)	5 µg/mL (≈ 11.6 µM)	30 mm	30 mm	21 mm	> 100 µg/mL	36 mm	38 mm	20 µg/mL (≈ 46.6 µM)	Active			
CCCCCCC(=O)N1CCN(c2cc3c(cc2F)c(=O)c(C(=O)O)cn3C2CC2)CC1	28 mm	20 mm	71 mm	> 100 µg/mL	10 µg/mL (≈ 22.5 µM)	20 mm	45 mm	22 mm	> 100 µg/mL	30 mm	36 mm	25 µg/mL (≈ 56.4 µM)				
CCCCC(=O)N1CCN(c2cc3c(cc2F)c(=O)c(C(=O)O)cn3C2CC2)CC1	38 mm	35 mm	80 mm	1 µg/mL (≈ 2.41 µM)	5 µg/mL (≈ 12 µM)	35 mm	47 mm	57 mm	> 100 µg/mL	30 mm	39 mm	7.5 µg/mL (≈ 18.1 µM)				
CCCC(CCC)C(=O)N1CCN(c2cc3c(cc2F)c(=O)c(C(=O)O)cn3C2CC2)CC1	14 mm	6 mm	72 mm	> 100 µg/mL	5 µg/mL (≈ 10.9 µM)	6 mm	6 mm	6 mm	> 100 µg/mL	6 mm	26 mm	10 µg/mL (≈ 21.9 µM)				
C[C@H]1COc2c(N3CCN(C)CC3)c(F)cc3c(=O)c(C(=O)O)cn1c23.C[C@H]1COc2c(N3CCN(C)CC3)c(F)cc3c(=O)c(C(=O)O)cn1c23.O [LEVOFLOXACIN]														0.84 µg/mL		
CC1COc2c(N3CCN(C)CC3)c(F)cc3c(=O)c(C(=O)O)cn1c23 (stereo not drawn) [OFLOXACIN]														5.6 µg/mL (≈ 15.5 µM)		
CCCC(=O)N1CCN(c2cc3c(cc2F)c(=O)c(C(=O)O)cn3C2CC2)CC1	34 mm	29 mm	86 mm	> 100 µg/mL	0.5 µg/mL (≈ 1.25 µM)	42 mm	48 mm	44 mm	> 100 µg/mL	6 mm	40 mm	> 100 µg/mL				<=10%
CCCCCCCC(=O)N1CCN(c2cc3c(cc2F)c(=O)c(C(=O)O)cn3C2CC2)CC1	16 mm	14 mm	65 mm	25 µg/mL (≈ 54.6 µM)	10 µg/mL (≈ 21.9 µM)	14 mm	6 mm	15 mm	> 100 µg/mL	6 mm	29 mm	25 µg/mL (≈ 54.6 µM)				
